# ADAM10 inh = inhibitors of human ADAM10; hit rate 0.62% among 370,000; O14672; recombinant ADAM10, EDANS/DABCYL FRET peptide cleavage, 3 h; inhibition, % at 7 µM; AID 720582;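 active means inhibition above a per-campaign cutoff equal to the mean of compounds falling between control-based bounds plus 3 SD, cut at about 20% in these data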;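 further: 0% = DMSO wells while the 100% control is not disclosed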
# PLC-gamma1 inh = PLC-gamma1 (human) inhibition, primary screen; inhibition, % at 12.2 µM; purified PLC-gamma1, fluorogenic substrate, fluorescence; hit rate 0.84% among 370,000; in the data active means inhibition above about 9.5%
# Tb MetRS inh = blocks T. brucei methionyl-tRNA synthetase activity. purified T. brucei MetRS, ATP depletion, Kinase-Glo luminescence. inhibition, % at 11.9 µM. hit rate 0.4% among 360,000;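 active means inhibition above a per-plate cutoff of the control wells' mean inhibition plus 3 SD, cut at about 5.5% in these data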;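 further: 0% = DMSO wells median and 100% = median of wells with control inhibitor compound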
#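 System: purified T. brucei MetRS enzyme / Detection: Kinase-Glo luciferase luminescence reporting remaining unconsumed ATP / Medium: HEPES buffer with MgCl2, KCl, DTT, spermine, BSA, pyrophosphatase / Replication: singlicate, one well per compound / Evaluation: percent inhibition relative to median high and low control wells / Schedule: 2 h aminoacylation at 25 °C after 15 min preincubation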
# ADAM17 inh = ADAM17 inhibition, QFRET primary screen; inhibition, % at 6.95 µM; recombinant ADAM17, EDANS/DABCYL FRET peptide cleavage; hit rate 0.83% among 370,000; P78536;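 active means inhibition above the mean of compounds lying between control limits plus 3 SD, set per campaign, cut at about 8.5% in these data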;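 further: 0% = DMSO-only wells as the low control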
# PLC-beta3 inh = inhibitors of human phospholipase C beta3; inhibition, % at 12.2 µM; Purified PLC-beta3, fluorogenic substrate, fluorescence; hit rate 0.18% among 370,000; in the data active means inhibition above about 11%;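 further: 0% = median of compound wells on plate and 100% = full blocker control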
# ADAM10 confirm = confirmation of inhibitors of human ADAM10; shares compounds with ADAM10 inh; ADAM10 QFRET peptide cleavage, EDANS fluorescence; inhibition, % at 6.95 µM; hit rate 1% among 2,100;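 active means inhibition above about 20% chosen separately for each screening run, limit read from the data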;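 further: 0% = DMSO wells and 100% = marimastat wells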
# ADAM17 ctr = ADAM17 inhibition, counter-screen for ADAM10 exosite hits. shares compounds with ADAM10 inh. ADAM17 QFRET peptide cleavage, EDANS fluorescence. inhibition, % at 6.95 µM. hit rate 0.5% among 2,100. AID 743214;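 active means mean triplicate inhibition above the solvent-only control wells' mean plus 3 SD, cut at about 12% in these data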;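 further: 0% = DMSO wells and 100% = marimastat wells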
# ADAM10 ctr = ADAM10 inhibition, counter-screen for ADAM17 exosite hits | shares compounds with ADAM17 inh | AID 743256 | inhibition, % at 6.95 µM | recombinant ADAM10, EDANS/DABCYL FRET peptide cleavage, 3 h | hit rate 47% among 2,900;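 active means mean inhibition over the triplicate runs exceeds the activity threshold set in the earlier primary screen, cut at about 20% in these data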;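 further: 0% = DMSO wells and 100% = marimastat wells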
# ADAM17 confirm = confirmation of inhibitors of human ADAM17; hit rate 65% among 2,900; shares compounds with ADAM17 inh; inhibition, % at 6.95 µM; recombinant ADAM17, EDANS/DABCYL QFRET peptide cleavage;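 active means mean inhibition across replicates above the hit cutoff set in the primary screen, cut at about 8.5% in these data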;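 further: 0% = DMSO wells and 100% = marimastat wells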
# Active calls of the source: *; x = no result shown. The list is not random: actives were taken first. Their share in the collection is about 2.3%.
SMILES,ADAM10 inh,PLC-gamma1 inh,Tb MetRS inh,ADAM17 inh,PLC-beta3 inh,ADAM10 confirm,ADAM17 ctr,ADAM10 ctr,ADAM17 confirm
CCOc1cc(/C=N/NC(=O)CNc2cccc(C)c2)ccc1OC(=O)c1ccccc1,25*,6,-1,12*,2,8,3,33*,16*
CCOP(=O)(OCC)C(NC(=O)Nc1ccc(C)c(Cl)c1)c1ccccc1 (configuration not stated),7,7,0,9,3,x,x,x,x
COC(=O)[C@]12C[C@H](CC(=O)NCc3cccs3)C(=O)N(Cc3cccc4ccccc34)C1=C[C@H](C1CCCC1)O[C@@H]2C,21*,1,x,4,3,9,3,x,x
CC(=O)c1ccc(NS(=O)(=O)c2ccccc2)cc1,-15,2,0,-2,-6,x,x,x,x
FC(F)Sc1ccc(NC(=S)NC2CCCCC2)cc1,25*,8,0,14*,7,4,1,15,11*
COc1cccc(N2CCN(c3ccc4nnc(CCC(=O)Nc5ccc(C)cn5)n4n3)CC2)c1,x,x,0,x,x,x,x,x,x
CCOC(=O)C(Cc1nc(OCc2ccccc2)cc(OCc2ccccc2)n1)=NO,28*,-1,0,8.8*,4,9,3,24*,12*
Cc1cc(C)n(CC(O)Cn2c3ccccc3c3ccccc32)c(=O)n1 (configuration not stated),2,0,-1,-4,-3,x,x,x,x
CCOC(=O)C(=O)Cc1nc(OCc2ccccc2)cc(OCc2ccccc2)n1,-3,0,0,-3,-6,x,x,x,x
C#CCN(C[C@H]1[C@H](OC(=O)NCc2ccccc2F)[C@H](OC(=O)NCc2ccccc2F)C[C@H]2C(=O)N(c3ccccc3)C(=O)[C@@H]12)S(=O)(=O)c1ccc(C)cc1,29*,3,0,9.0*,0,7,2,9,5
c1ccc(-c2nnc3oc(-c4cccs4)nn23)cc1,-6,-5,0,-2,3,x,x,x,x
Cn1c(=O)c2c(ncn2CC(=O)OCC(=O)Nc2ccc(F)cc2F)n(C)c1=O,-7,-1,-1,-4,-9,x,x,x,x
CCc1ccc(/C=c2\s/c(=C\C(=O)C(C)(C)C)[nH]c2=O)cc1,33*,-15,0,17*,-11,11,5,20*,17*
Cc1ccc(NC(=O)COC(=O)/C(=C/c2cccs2)c2cccs2)cc1S(=O)(=O)N(C)C,24*,5,0,15*,2,7,3,12,13*
CCOc1cc(/C=N/O)cc(Br)c1OCc1ccc(Cl)cc1,25*,2,-1,8.9*,-2,6,3,52*,21*
O=C(Nc1nc2ccccc2s1)C1CCCN1S(=O)(=O)c1ccc(Cl)cc1 (configuration not stated),30*,5,0,11*,10,2,0,33*,17*
Cc1csc(NC(=O)CSc2nnc(-c3ccncc3)n2C)n1,-2,1,1,-1,5,x,x,x,x
O=C1[C@H]2[C@@H](c3ccc(C(F)(F)F)cc3)N[C@]3(CCCN(Cc4ccc(C(F)(F)F)cc4)C3=O)[C@H]2C(=O)N1Cc1ccccc1,31*,1,-1,13*,4,3,1,41*,24*
O=C(N/N=C/c1ccc(Br)o1)/C(=C/c1ccc([N+](=O)[O-])cc1)NC(=O)c1ccccc1,31*,-12,1,13*,-9,2,1,32*,17*
O=C(Nc1cccc(Cl)c1)OCCOCCOC(=O)Nc1cccc(Cl)c1,21*,5,0,9.8*,0,4,2,20,13*
CCOC(=O)c1ccc(N/C(=N\S(=O)(=O)c2ccc(F)cc2F)c2ccccc2)cc1,30*,3,-1,12*,4,3,1,27*,18*

# Screening results: PubChem BioAssay, The Scripps Research Institute Molecular Screening Center
